How the values were obtained:
[1] = target: Myeloperoxidase (Homo sapiens) (UniProt P05164); test: Inhibition of human myeloperoxidase at 10 uM
[2] = target: Cytochrome P450 2D6 (Homo sapiens, UniProt P10635); test: Inhibition of human CYP2D6; format: ADME
Outline: (§1)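 Recombinant human CYP isoforms with isoform-specific probe substrates and NADPH. Compound at 0.1–25 μM, final DMSO 0.3%. Metabolites measured by mass spectrometry, except CYP1A2, which used a fluorescent metabolite. IC50 derived from the decrease in metabolite formation compared with vehicle control.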

[3] = target: NADPH oxidase 1 (Homo sapiens, UniProt Q9Y5S8); test: Inhibition of human NOX1 overexpressed in […] cell membrane assessed as ROS production by cell free assay in presence of NADPH; details: in the assay text read “T-REx-CHO cell membrane” for “human PMN cell membrane”
Outline: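 Membranes from T-REx-CHO cells stably co-transfected with human NOX1, p22, NOXA1 and NOXO1, induced with tetracycline (1 μg/mL, 24 h), prepared on a 17/40% sucrose gradient. Incubated in PBS with Amplex Red, HRP and cofactors, then NADPH added. Compound at 1 nM–100 μM, 20 min at 37 °C. Ki by Cheng-Prusoff, at least three experiments in triplicate.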

[4] = target: Cytochrome P450 3A4 (Homo sapiens, UniProt P08684); test: Inhibition of human CYP3A4; format: ADME; outline: as §1
Cytochrome P450 3A4, sequence (P08684 whole entry): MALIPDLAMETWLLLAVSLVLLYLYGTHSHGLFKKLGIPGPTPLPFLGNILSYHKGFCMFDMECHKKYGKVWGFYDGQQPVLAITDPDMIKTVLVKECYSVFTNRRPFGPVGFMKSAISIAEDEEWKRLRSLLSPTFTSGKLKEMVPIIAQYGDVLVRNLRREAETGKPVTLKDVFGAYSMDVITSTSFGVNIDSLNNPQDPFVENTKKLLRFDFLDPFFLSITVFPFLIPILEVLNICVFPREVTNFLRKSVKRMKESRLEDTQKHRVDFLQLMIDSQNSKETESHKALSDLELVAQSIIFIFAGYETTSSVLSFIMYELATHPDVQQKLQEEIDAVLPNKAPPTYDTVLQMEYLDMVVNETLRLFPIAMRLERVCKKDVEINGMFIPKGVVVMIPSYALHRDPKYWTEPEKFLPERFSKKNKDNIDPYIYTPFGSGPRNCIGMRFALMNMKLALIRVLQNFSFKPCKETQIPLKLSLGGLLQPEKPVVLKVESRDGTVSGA

[5] = target: Cytochrome P450 2C19 (Homo sapiens, UniProt P33261); test: Inhibition of human CYP2C19; format: ADME; outline: as §1
Cytochrome P450 2C19, sequence (P33261 whole entry): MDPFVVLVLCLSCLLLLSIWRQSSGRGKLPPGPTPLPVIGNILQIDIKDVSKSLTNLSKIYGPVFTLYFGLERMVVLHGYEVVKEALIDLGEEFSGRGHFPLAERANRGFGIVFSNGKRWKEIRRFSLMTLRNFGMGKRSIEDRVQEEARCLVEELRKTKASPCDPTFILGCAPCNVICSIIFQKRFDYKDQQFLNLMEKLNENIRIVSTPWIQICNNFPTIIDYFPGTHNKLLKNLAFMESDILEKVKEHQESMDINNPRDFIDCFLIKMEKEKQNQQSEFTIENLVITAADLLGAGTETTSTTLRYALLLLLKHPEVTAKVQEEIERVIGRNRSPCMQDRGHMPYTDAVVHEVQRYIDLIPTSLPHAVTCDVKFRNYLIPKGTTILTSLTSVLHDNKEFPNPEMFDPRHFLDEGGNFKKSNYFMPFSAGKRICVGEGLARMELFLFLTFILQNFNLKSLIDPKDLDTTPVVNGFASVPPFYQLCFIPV

[6] = target: Polyunsaturated fatty acid lipoxygenase ALOX12 (Homo sapiens) (UniProt P18054); test: Inhibition of human 12-lipoxygenase at 10 uM
[7] = target: Phosphatidylinositol 4,5-bisphosphate 3-kinase catalytic subunit delta isoform (Homo sapiens) (UniProt O00329); test: Inhibition of PI3Kdelta at 10; details: concentration not given here
[8] = target: Cytochrome P450 1A2 (Homo sapiens, UniProt P05177); test: Inhibition of human CYP1A2; format: ADME; outline: as §1
[9] = AUC (infinity) in Sprague-Dawley rat at 5 mg/kg, iv; format: ADME, organism-based; parameters: time infinity, dose 5 mg/kg, route intravenous; details: plasma
Outline: (§2)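 Parallel design with six male rats: three given 5 mg/kg iv in EDPW (10% EtOH, 10% DMA, 30% PG, 50% water), three given 10 mg/kg orally in aqueous 0.5% CMC with 0.25% Tween 20. Carotid cannula blood sampled up to 24 h. Plasma levels by LC/MS/MS (LLOQ 1.00 ng/mL). Noncompartmental analysis.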

[10] = target: Nitric oxide synthase, endothelial (Homo sapiens) (UniProt P29474); test: Inhibition of eNOS at 10 uM
[11] = target: Mitogen-activated protein kinase kinase kinase 5 (Homo sapiens) (UniProt Q99683); test: Inhibition of human ASK1 at 10 uM
Mitogen-activated protein kinase kinase kinase 5 (Homo sapiens), sequence (Q99683 whole entry): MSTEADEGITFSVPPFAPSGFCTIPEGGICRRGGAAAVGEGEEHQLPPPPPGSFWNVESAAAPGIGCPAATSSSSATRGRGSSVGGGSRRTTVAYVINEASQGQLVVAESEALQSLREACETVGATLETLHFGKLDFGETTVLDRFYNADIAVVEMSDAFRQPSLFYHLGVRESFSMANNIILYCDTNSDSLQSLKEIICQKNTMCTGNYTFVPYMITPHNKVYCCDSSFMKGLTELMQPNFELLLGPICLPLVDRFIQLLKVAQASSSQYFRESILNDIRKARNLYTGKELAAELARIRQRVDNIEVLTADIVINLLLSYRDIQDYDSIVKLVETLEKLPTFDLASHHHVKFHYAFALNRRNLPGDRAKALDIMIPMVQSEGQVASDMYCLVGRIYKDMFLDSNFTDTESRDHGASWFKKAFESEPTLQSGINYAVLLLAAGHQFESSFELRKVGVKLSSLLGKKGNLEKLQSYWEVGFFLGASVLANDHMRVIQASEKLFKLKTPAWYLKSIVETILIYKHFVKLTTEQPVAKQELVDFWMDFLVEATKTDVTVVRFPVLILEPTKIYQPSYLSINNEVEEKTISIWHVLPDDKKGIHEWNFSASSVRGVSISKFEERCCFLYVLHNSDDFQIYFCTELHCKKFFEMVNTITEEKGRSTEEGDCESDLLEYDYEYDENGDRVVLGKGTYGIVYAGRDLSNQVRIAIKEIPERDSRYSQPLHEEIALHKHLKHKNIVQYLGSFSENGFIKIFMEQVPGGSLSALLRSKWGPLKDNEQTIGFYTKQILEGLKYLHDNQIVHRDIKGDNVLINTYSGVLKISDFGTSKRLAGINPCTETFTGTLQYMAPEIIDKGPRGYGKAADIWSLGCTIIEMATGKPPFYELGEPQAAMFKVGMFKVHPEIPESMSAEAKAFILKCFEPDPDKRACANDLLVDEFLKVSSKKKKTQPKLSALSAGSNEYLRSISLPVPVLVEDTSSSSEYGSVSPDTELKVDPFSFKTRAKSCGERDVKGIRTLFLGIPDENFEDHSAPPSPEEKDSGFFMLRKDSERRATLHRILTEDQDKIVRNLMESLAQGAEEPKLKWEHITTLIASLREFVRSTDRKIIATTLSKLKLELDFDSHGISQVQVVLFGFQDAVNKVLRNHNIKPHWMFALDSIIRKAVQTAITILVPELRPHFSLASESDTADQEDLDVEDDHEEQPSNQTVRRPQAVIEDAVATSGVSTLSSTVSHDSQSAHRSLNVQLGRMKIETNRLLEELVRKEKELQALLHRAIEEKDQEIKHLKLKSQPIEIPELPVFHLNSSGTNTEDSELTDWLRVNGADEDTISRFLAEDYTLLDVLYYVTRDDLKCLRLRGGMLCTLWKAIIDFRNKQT

[12] = Genotoxicity in Salmonella Typhimurium at 100 uM by mini Ames test; format: toxicity; details: salmonella enterica subsp. enterica serovar typhimurium
[13] = target: Protein kinase C delta type (Homo sapiens) (UniProt Q05655); test: Inhibition of human PKCdelta at 10 uM
Protein kinase C delta type (Homo sapiens), sequence (Q05655 whole entry, looked up): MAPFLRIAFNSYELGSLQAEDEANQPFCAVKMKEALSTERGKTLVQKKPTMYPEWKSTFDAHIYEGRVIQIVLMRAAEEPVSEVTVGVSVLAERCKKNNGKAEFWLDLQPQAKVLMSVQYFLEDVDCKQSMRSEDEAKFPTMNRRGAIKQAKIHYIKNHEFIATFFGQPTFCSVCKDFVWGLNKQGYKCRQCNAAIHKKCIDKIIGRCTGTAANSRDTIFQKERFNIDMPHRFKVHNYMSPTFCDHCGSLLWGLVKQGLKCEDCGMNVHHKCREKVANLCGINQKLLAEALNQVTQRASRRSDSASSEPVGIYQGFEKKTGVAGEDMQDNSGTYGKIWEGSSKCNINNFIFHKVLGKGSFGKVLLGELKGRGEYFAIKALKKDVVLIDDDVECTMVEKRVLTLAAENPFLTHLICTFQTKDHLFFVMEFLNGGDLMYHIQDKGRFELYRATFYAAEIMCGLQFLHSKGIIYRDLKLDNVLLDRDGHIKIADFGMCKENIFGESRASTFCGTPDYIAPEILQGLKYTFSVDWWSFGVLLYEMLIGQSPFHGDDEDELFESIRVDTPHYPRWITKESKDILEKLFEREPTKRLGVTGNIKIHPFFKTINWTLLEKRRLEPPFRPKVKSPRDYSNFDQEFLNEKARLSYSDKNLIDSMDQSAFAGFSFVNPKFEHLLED

[14] = target: Endothelin-1 receptor (Homo sapiens) (UniProt P25101); test: Inhibition of human ET-A receptor at 10 uM
Endothelin-1 receptor (Homo sapiens), sequence (P25101 whole entry): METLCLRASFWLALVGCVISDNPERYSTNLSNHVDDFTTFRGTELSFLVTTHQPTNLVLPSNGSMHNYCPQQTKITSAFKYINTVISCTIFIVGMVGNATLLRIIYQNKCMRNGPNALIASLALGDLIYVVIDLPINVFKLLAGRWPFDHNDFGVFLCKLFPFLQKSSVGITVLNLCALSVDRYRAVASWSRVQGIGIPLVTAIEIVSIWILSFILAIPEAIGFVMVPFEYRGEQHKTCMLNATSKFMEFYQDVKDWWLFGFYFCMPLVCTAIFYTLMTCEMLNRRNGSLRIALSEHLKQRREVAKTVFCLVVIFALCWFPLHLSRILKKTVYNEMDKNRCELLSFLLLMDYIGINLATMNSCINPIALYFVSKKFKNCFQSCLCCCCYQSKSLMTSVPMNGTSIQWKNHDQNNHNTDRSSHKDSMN

[15] = target: MAP kinase p38 (Homo sapiens) (UniProt O15264+Q15759+Q16539+P53778); test: Inhibition of human p38 MAP kinase at 10 uM; format: protein assay
[16] = Cmax in Sprague-Dawley rat at 10 mg/kg, po; format: ADME, organism-based; parameters: dose 10 mg/kg, route oral; details: in vivo; outline: as §2
[17] = target: Tyrosine-protein phosphatase non-receptor type 1 (Homo sapiens) (UniProt P18031); test: Inhibition of human PTP1B at 10 uM
Tyrosine-protein phosphatase non-receptor type 1 (Homo sapiens), sequence (P18031 whole entry, canonical isoform): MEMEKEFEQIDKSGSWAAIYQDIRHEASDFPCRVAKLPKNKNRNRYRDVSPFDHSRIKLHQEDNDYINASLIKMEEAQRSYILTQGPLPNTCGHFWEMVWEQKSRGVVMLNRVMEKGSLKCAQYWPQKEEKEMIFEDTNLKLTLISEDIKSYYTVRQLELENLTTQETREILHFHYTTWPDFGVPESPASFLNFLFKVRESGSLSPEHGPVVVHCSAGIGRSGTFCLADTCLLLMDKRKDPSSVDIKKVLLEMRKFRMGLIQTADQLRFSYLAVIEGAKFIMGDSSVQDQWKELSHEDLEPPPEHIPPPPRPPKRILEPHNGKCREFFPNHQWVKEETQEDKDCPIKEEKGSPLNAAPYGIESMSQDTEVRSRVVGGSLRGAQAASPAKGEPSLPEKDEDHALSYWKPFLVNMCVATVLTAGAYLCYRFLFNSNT

[18] = target: Phosphatidylinositol 4,5-bisphosphate 3-kinase catalytic subunit gamma isoform (Homo sapiens) (UniProt P48736); test: Inhibition of PI3Kgamma at 10; details: concentration not given here
[19] = Permeability across human Caco-2 cell membrane at 10 uM after 2 hrs; format: ADME, cell-based
Outline: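 Caco-2 monolayers grown 20 days in DMEM, used when TEER >800 Ω·cm2. Dosed at 10 μM final in HBSS pH 6.5 with 1% DMSO, apical-to-basolateral and basolateral-to-apical. Incubated 2 h at 37 °C, both compartments sampled, LC-MS/MS with five-point calibration. Papp = (dQ/dt)/(C0A).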

[20] = Inhibition of chloride channel at 10 uM
[21] = Intrinsic clearance in Sprague-Dawley rat liver microsomes assessed per mg of protein at 0.5 uM; format: ADME, Microsome
Outline: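 Phase I stability assay in pooled liver microsomes (human: male and female; rat: male Sprague-Dawley). Microsomes at 0.5 mg/mL final in 0.1 M phosphate pH 7.4. Compound 0.5 μM final, 0.25% DMSO. Preincubated at 37 °C, reaction started with 1 mM NADPH. Sampled at 0, 5, 15, 30 and 45 min, with a 45 min minus-NADPH control. Methanol quench with internal standard, LC/MS-MS, intrinsic clearance calculated.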

[22] = target: Dual specificity mitogen-activated protein kinase kinase 1 (Homo sapiens) (UniProt Q02750); test: Inhibition of human MEK1 at 10 uM
Dual specificity mitogen-activated protein kinase kinase 1 (Homo sapiens), sequence (Q02750 whole entry): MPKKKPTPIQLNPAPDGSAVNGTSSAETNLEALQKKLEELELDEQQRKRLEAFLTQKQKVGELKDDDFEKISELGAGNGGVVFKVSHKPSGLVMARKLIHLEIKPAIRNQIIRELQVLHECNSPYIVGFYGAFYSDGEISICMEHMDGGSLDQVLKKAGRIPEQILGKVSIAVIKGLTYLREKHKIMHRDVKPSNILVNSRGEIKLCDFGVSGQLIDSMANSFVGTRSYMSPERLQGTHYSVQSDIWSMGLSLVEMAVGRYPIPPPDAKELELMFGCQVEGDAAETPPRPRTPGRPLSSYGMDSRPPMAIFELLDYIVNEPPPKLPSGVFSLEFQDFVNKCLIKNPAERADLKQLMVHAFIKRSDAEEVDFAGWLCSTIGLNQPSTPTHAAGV

Myeloperoxidase (Homo sapiens), sequence (P05164 165-273 limits assumed): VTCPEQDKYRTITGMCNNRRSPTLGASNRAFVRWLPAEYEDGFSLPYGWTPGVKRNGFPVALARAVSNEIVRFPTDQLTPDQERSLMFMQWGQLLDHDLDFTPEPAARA
Myeloperoxidase (Homo sapiens), sequence (P05164 279-745 limits assumed): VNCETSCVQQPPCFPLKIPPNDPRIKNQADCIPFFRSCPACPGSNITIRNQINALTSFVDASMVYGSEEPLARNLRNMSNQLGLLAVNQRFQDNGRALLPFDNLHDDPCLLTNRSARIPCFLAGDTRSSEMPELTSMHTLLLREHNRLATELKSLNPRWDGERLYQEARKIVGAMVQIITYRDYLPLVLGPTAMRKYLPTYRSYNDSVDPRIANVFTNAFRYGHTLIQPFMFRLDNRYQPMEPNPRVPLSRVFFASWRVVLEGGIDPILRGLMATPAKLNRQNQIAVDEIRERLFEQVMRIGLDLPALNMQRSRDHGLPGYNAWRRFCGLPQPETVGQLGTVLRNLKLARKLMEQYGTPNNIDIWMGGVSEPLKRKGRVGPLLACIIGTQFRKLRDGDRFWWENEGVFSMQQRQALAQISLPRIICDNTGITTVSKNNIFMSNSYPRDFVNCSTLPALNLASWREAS

`Cc1c2c(=O)n(-c3ccccc3Cl)[nH]c2cc(=O)n1Cc1ccccn1` gave an inhibition [1] of 0%, an IC50 [2] greater than 25 µM and a Ki [3] of 0.16 µM. It also gave an IC50 [4] of 20.9 µM, an IC50 [5] greater than 25 µM and an inhibition [6] of 2%. The inhibition [7] was 0%, the IC50 [8] was greater than 25 µM and the AUC(0-inf) [9] was 11000 ng·h/mL. For the same molecule, the inhibition [10] was 6%, the inhibition [11] was 0% and the Activity [12] was “Non-toxic”. It also gave an inhibition [13] of 0%, an inhibition [14] of 0% and an inhibition [15] of 10%. The Cmax [16] was 3150 ng/mL, the inhibition [17] was 0% and the inhibition [18] was 0%. It also gave a Papp at 2 h, 10 µM [19] of 21.4 ×10⁻⁶ cm/s, an inhibition [20] of 0% and a microsomal CLint at 0.5 µM [21] of 70.2 µL/min/mg. For the same molecule, the inhibition [22] was 0%.
